Results on 7 compounds are retold here after ChEMBL document CHEMBL1143049, “Preparation, biological activity and endogenous occurrence of N6-benzyladenosines” (Bioorg Med Chem, 2007).

The structures appear in SMILES notation. Bounds are passed on as bounds.

The nature of test [1]: Cytotoxicity against mouse NIH 3T3 cells after 72 hrs by Calcein AM assay. The class given is cell-based. The following applies: NIH3T3, 72 h. The essentials: (§1)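 Cells grown in DMEM at 37 °C under 5% CO2. Compounds added after 12 h preincubation in 96-well plates, final 0.5-170 μM, with 0.6% final DMSO, then 72 h exposure. Viable cells stained with Calcein AM for 1 h and read at 485/538 nm. IC50 (concentration lethal to 50% of cells) taken from dose-response curves. Run in quadruplicate.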

A further test relates to Triticum aestivum. Nature of the test: Cytokinin activity in wheat assessed as retention of chlorophyll in excised wheat leaves at 0.1 mmol/L relative to 6-Benzylaminopurine by senescence assay. The class given is functional. The essentials:
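Senescence assay measuring chlorophyll retention in excised wheat leaves. DMSO stocks brought to 10^-3 M with water, then diluted in assay medium to a final DMSO of at most 0.2%. Concentrations 10^-4 to 10^-8 M, quintuplicate, repeated at least three times. Response at the optimal concentration normalised to BAP optimum = 100.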

The test system of the next test is Amaranthus. Nature of the test: Cytokinin activity in Amaranthus cotyledons assessed as dark induction of betacyanin synthesis at 0.01 mmol/L relative to 6-Benzylaminopurine. The class given is functional. In outline:
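Dark induction of betacyanin in excised Amaranthus cotyledons. DMSO stock brought to 10^-3 M in water, diluted into assay medium (DMSO ≤0.2%). Tested over 10^-4 to 10^-8 M, five replicates per concentration, assay repeated at least three times. Response at the optimal concentration expressed relative to BAP at its optimum (set to 100).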

The test system of the next test is K562. Kind of test: Antitumor activity against human K562 cells after 72 hrs by Calcein AM assay. To be noted: K562, 72 h. It counts as functional, cell-based. The essentials: as §1
The subject of the next test is G-361. Nature of the test: Antitumor activity against human G361 cells after 72 hrs by Calcein AM assay. The class given is functional, cell-based. To be noted: G-361, 72 h. In outline: as §1
The next test relates to HOS. Nature of the test: Antitumor activity against human HOS cells after 72 hrs by Calcein AM assay. The class given is functional, cell-based. The essentials: as §1
The test system of test [2] is Nicotiana tabacum. Kind of test: Cytokinin activity in tobacco assessed as stimulation of callus growth at 1 umol/L relative to 6-Benzylaminopurine. The class given is functional. The essentials:
(§2)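 Stimulation of tobacco callus growth. Compounds dissolved in DMSO, brought to 10^-3 M in water and diluted into medium (DMSO ≤0.2%). Range 10^-4 to 10^-8 M, five replicates per concentration, at least three independent repeats. Activity at the optimal concentration given relative to BAP's optimal response, taken as 100.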

For test [3], the target named is Histidine kinase 4 (Arabidopsis thaliana) (UniProt Q9C5U0). Kind of test: Activation of Arabidopsis thaliana CRE1/AHK4 cytokinin receptor relative to trans-zeatin. Set-up: concentration or dose not given beside the values. The essentials: (§3)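 E. coli KMI001 carrying pSTV28-AHK3 or pIN-III-AHK4, precultured overnight at 25 °C in M9 + 0.1% casamino acids to OD600 ~1. Diluted 1:600, compound or solvent added, then incubated at 25 °C for 28 h (AHK3) or 17 h (CRE1/AHK4). Supernatant incubated with 4-methylumbelliferyl β-D-galactoside for 1 h at 37 °C and stopped with Na2CO3. Fluorescence read at 365/460 nm. β-galactosidase expressed as nmol 4-MU × OD600⁻¹ × h⁻¹.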
Sequence of Histidine kinase 4 (Arabidopsis thaliana) (Q9C5U0 whole entry): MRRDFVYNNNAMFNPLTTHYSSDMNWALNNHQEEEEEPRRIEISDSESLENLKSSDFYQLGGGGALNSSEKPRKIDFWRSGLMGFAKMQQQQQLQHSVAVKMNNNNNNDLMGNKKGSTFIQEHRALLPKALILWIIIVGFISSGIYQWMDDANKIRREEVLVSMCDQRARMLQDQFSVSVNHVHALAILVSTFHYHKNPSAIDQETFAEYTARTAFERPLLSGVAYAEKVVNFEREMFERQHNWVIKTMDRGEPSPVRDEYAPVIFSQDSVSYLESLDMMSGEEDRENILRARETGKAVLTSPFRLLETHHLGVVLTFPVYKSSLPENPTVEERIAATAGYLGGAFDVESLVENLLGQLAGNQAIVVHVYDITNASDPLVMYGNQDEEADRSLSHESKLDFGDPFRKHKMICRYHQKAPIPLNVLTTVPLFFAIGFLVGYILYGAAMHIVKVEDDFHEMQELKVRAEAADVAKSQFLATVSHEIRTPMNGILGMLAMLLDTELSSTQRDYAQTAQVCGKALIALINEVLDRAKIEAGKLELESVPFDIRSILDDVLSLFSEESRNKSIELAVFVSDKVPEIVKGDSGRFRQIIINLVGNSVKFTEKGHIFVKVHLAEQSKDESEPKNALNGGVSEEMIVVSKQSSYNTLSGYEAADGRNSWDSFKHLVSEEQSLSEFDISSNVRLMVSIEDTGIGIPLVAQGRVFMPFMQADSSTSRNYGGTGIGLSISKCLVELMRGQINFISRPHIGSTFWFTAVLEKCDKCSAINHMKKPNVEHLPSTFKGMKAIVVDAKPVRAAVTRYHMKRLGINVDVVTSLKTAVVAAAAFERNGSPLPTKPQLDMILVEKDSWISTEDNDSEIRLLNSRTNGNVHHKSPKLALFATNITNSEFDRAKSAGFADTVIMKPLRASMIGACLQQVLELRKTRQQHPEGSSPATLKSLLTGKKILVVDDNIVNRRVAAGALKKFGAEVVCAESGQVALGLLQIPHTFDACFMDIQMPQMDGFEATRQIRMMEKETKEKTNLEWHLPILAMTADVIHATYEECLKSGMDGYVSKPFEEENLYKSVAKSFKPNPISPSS

Test [4] addresses T1, Histidine kinase 3 (Arabidopsis thaliana) (UniProt Q9C5U1).
T1 sequence (whole entry): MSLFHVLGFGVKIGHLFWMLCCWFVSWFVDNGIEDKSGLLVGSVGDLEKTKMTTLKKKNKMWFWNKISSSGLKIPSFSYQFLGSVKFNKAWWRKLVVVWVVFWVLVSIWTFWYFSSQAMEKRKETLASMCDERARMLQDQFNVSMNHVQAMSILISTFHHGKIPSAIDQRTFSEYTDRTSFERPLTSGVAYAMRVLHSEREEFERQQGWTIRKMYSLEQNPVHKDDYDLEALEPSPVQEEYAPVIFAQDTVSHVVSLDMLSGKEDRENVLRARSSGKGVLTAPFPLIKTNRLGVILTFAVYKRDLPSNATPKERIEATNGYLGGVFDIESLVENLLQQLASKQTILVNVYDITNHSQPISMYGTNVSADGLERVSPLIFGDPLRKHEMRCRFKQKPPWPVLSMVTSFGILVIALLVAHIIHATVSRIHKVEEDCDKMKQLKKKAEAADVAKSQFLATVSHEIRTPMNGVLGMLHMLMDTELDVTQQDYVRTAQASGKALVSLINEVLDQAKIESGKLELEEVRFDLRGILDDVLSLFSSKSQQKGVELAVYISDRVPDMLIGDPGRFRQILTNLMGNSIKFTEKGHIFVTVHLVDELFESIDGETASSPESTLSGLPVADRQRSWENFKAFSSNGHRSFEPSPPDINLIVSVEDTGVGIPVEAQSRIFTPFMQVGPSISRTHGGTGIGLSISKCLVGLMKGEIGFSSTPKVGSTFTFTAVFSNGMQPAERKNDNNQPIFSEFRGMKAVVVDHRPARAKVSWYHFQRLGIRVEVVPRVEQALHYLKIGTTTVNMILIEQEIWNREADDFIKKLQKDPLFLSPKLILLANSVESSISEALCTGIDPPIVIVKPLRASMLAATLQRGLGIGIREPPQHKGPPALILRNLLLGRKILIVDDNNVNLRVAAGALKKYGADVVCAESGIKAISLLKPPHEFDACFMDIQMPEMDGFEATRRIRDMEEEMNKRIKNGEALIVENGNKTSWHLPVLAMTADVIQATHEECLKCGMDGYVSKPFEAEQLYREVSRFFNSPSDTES
Nature of the test: Activation of Arabidopsis thaliana AHK3 cytokinin receptor relative to trans-zeatin. Set-up: concentration or dose not given beside the values. In outline: as §3

A short description of test [5]: Antitumor activity against human MCF cells after 72 hrs by Calcein AM assay. It counts as functional, cell-based. In outline:
as §1

In another test the test system is HL-60. Nature of the test: Antitumor activity against human HL60 cells after 72 hrs by Calcein AM assay. It counts as functional, cell-based. To be noted: HL-60, 72 h. The essentials: as §1
A further test relates to CCRF-CEM. Nature of the test: Antitumor activity against human CEM cells after 72 hrs by Calcein AM assay. The class given is functional, cell-based. The essentials:
as §1

Test [6] concerns Nicotiana tabacum. Nature of the test: Cytokinin activity in tobacco assessed as stimulation of callus growth at 0.01 mmol/L relative to 6-Benzylaminopurine. The class given is functional. In outline:
as §2

Another test deals with B16. Kind of test: Antitumor activity against mouse B16 cells after 72 hrs by Calcein AM assay. The class given is functional, cell-based. The following applies: B16, 72 h. The essentials: as §1

As usually defined, the IC50 is the concentration at which inhibition is half-maximal. Take `OC[C@H]1O[C@@H](n2cnc3c(NCc4ccc(F)cc4)ncnc32)[C@H](O)[C@@H]1O`: the IC50 in [1] was 44.3 µM; with K562, 2.7 µM; in the test on G-361, more than 167 µM; in the test on HOS it was 13.2 µM; in test [5] it was 21 µM; in the test on HL-60, 1200 nM. Also, the IC50 in the test with CCRF-CEM was 1.25 µM. The Activity in the test on Triticum aestivum amounted to 148%; in the test on Amaranthus, 71%; with Nicotiana tabacum [2] it was 100%; in test [3], 0.39%; in test [4] it was 7.67%.
For `OC[C@H]1O[C@@H](n2cnc3c(NCc4cccc(Cl)c4)ncnc32)[C@H](O)[C@@H]1O`, the IC50 in test [1] was more than 167 µM; in the test with K562, 27.7 µM; in the test with G-361, more than 167 µM; in the test with HOS it was more than 167 µM; in test [5] it was 26.9 µM; with HL-60 it was 750 nM. In the test on CCRF-CEM, the IC50 was 1.6 µM. Besides, the Activity with Triticum aestivum came out at 72%; in the test with Amaranthus, 139%; in the test with Nicotiana tabacum [6], 96%; in [3] it was 0.15%; in test [4], 2.63%.
Turning to `COc1ccccc1CNc1ncnc2c1ncn2[C@@H]1O[C@H](CO)[C@@H](O)[C@H]1O`, the IC50 in [1] was 140 µM; in the test on K562, 8.9 µM; in the test on G-361 it was more than 167 µM; in the test with HOS, more than 167 µM; in test [5], more than 167 µM; in the test on B16, more than 167 µM. Besides, the IC50 in the test on HL-60 is 2300 nM; in the test on CCRF-CEM, 3.2 µM. In addition, the Activity in the test with Triticum aestivum was 198%; in the test on Amaranthus, 86%; in the test on Nicotiana tabacum [6] it was 108%; in [3], 0.12%; in [4] it was 0.04%.
On to `OC[C@H]1O[C@@H](n2cnc3c(NCc4ccccc4Cl)ncnc32)[C@H](O)[C@@H]1O`, for which the IC50 in [1] is more than 167 µM; with K562, 64 µM; in the test on HOS, more than 167 µM; in [5], more than 167 µM; with B16, more than 167 µM; in the test on HL-60, 1600 nM. Besides, the IC50 with CCRF-CEM was 14.5 µM. The Activity with Triticum aestivum stood at 119%; in the test on Amaranthus it was 113%; in the test on Nicotiana tabacum [2], 93%; in test [3], 0.04%; in test [4], 0.02%.
In the case of `OC[C@H]1O[C@@H](n2cnc3c(NCc4ccccc4F)ncnc32)[C@H](O)[C@@H]1O`, the IC50 in test [1] was more than 167 µM; in the test with K562, 33.2 µM; in the test on HOS it was more than 167 µM; in test [5], more than 167 µM; with B16 it was more than 167 µM; with HL-60, 3200 nM. Also, the IC50 in the test with CCRF-CEM was 4.6 µM. Besides, the Activity in the test with Triticum aestivum was determined as 118%; in the test on Amaranthus, 96%; with Nicotiana tabacum [2] it was 100%; in test [3] it was 0.12%; in [4], 2.91%.
For `OC[C@H]1O[C@@H](n2cnc3c(NCc4ccc(Cl)cc4)ncnc32)[C@H](O)[C@@H]1O`, the IC50 is more than 167 µM in test [1]; 218 µM with K562; more than 167 µM in the test on G-361; more than 167 µM in the test on HOS; more than 167 µM in test [5]; more than 167 µM with B16. Moreover, the IC50 in the test with HL-60 was 1700 nM; in the test on CCRF-CEM it was 10.2 µM. Moreover, the Activity was 104% in the test with Triticum aestivum; 35% in the test on Amaranthus; 46% in the test with Nicotiana tabacum [2]; 0.23% in [3]; 0.81% in test [4].
As to `OC[C@H]1O[C@@H](n2cnc3c(NCc4cccc(F)c4)ncnc32)[C@H](O)[C@@H]1O`, the IC50 was 84 µM in test [1]; 7.6 µM in the test on K562; more than 167 µM in the test with G-361; more than 167 µM with HOS; 15.3 µM in test [5]; 920 nM with HL-60. For the same compound, the IC50 in the test with CCRF-CEM was 4 µM. Besides, the Activity in the test on Triticum aestivum was 220%; in the test with Amaranthus, 92%; with Nicotiana tabacum [6], 91%; in test [3], 0.36%; in test [4], 0.99%.
